Source: PubChem
TLR9-MyD88 inh = inhibitors of TLR9-MyD88 association in cells, primary screen, cell-based, CHO, BLA complementation, fluorescence; Toll-like receptor 9 (Homo sapiens) + Myeloid differentiation primary response protein …; CCF4 FRET ratio; inhibition, % at 4.98 µM; hit rate 0.21% among 340,000;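 active = inhibition above the mean over all tested compounds plus 3 SD, cut at about 21% in these data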
Target sequence (Q99836 whole entry, looked up): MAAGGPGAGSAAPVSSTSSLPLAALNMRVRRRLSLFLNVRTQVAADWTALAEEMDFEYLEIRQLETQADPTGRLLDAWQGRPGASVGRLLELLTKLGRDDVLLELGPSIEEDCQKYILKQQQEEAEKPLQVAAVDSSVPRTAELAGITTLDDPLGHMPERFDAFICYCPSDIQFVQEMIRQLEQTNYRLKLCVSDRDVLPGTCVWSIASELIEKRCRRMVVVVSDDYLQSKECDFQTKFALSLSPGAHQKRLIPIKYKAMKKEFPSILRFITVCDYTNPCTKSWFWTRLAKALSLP
Target sequence (Q9NR96 whole entry, looked up): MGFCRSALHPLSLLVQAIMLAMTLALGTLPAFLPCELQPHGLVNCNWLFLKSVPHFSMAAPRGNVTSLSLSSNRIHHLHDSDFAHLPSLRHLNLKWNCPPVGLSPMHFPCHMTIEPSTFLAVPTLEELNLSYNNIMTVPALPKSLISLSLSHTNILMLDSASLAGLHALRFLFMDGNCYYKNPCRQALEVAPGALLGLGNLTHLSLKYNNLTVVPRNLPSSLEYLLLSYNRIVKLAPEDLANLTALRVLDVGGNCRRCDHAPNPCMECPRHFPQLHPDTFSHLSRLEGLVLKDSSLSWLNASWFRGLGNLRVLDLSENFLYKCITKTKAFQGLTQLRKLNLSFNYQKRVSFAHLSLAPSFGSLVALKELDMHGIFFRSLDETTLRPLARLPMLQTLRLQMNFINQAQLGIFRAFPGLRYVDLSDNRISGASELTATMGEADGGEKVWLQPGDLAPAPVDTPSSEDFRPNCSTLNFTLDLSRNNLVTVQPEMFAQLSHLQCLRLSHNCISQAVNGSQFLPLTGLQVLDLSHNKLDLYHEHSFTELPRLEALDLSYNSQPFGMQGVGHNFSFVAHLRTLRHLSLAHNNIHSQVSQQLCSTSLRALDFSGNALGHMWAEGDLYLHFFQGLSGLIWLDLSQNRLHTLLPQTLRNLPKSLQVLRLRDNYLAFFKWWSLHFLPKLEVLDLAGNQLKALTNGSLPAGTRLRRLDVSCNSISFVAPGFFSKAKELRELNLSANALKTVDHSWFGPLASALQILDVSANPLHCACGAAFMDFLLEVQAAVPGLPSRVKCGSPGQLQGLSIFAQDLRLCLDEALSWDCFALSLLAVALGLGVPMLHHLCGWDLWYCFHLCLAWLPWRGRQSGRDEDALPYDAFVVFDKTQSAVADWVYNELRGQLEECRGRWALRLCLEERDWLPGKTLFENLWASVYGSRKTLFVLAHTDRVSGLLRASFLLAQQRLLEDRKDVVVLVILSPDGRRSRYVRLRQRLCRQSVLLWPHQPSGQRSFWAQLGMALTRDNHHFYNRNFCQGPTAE
NOD2-RIPK2 inh = NOD2-RIPK2 binding disruptors in cells, primary screen, fluorescence, CHO cells, BLA complementation. hit rate 0.38% among 360,000. inhibition, % at 4.98 µM. CCF4 ratio. Receptor-interacting serine/threonine-protein kinase 2 (Homo sapiens), O43353; in the data active = inhibition above about 21%
TLR4 MyD88 comp = inhibitors of TLR4-MyD88 association in cells, primary screen, cell-based, HeLa CL3-4, BLA complementation, FRET ratio; Toll-like receptor 4 (Homo sapiens) + Myeloid differentiation primary response protein …; HeLa CL3-4 TLR4/MyD88 BLA complementation; inhibition, % at 8.4 µM; hit rate 0.18% among 200,000; in the data active = inhibition above about 25%
XBP1 UPR activ = activators of adaptive XBP1 UPR arm, primary screen, cell-based, CHO-XBP1 luciferase reporter, luminescence, uHTS | hit rate 0.33% among 330,000 | IRE1-XBP1 UPR activation; percent of tunicamycin response, DMSO as zero | AID 463104, 2010 | activation, % at 20 µM;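 active = versus positive control, 20 µM dose yields 30% or more activation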
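Material: CHO-XBP1 cells stably carrying IRE1-XBP1-driven luciferase reporter | Medium: F12 with 10% serum | Compound dosing: 20 µM single concentration, DMSO 1% | Incubation: Overnight seeding at 37 °C, 6 h compound treatment at 37 °C | Detection: Steady-Glo luminescence read | Read-out basis: % activation of reporter signal versus tunicamycin and DMSO controls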
CHOP inhibitor = inhibitors of CHOP promoter induction, primary screen, cell-based, unfolded protein response, luciferase reporter; CHO-K1 CHOP-promoter luciferase, tunicamycin-induced, 15-18 h; inhibition, % at 10 µM; hit rate 3.8% among 220,000;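 active = compounds that reduced the stress-induced luciferase reporter signal by more than about 70% of percent inhibition, limit read from the data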
UPR CHOP act = activators of apoptotic CHOP UPR arm, primary screen, cell-based, CHO-CHOP luciferase reporter, luminescence, uHTS; UPR activation; percent of tunicamycin response over DMSO baseline; activation, % at 10 µM; hit rate 0.34% among 330,000;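 active = at 10 µM dose, activation of 40% or more, normalized to positive control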
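Test system: CHO-CHOP cells, stable luciferase reporter of PERK-eIF2a-CHOP signalling | Quantity: 500 CHO-CHOP cells per well | Buffer or medium: F12 plus 10% serum | Compound dosing: 10 µM single point, 0.5% DMSO | Schedule: 6 h compound treatment, 37 °C | Signal: Luciferase luminescence | Control set: Tunicamycin high control, DMSO low control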
TLR4-MyD88 conf = TLR4-MyD88 association inhibitors, retest, confirmation, cell-based, HeLa CL3-4, BLA complementation, FRET ratio; shares compounds with TLR4 MyD88 comp; CCF4 FRET ratio; inhibition, % at 8.4 µM; hit rate 50% among 350; AID 941, 2007;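 active = mean inhibition across three repeat runs above about 25% carried over from the earlier screen, limit read from the data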
BLA inh HeLa = inhibits beta-lactamase activity, counter-screen to TLR4-MyD88 binding inhibitors; AID 1237; hit rate 63% among 350; inhibition, % at 8.4 µM; HeLa BLA reporter, CCF4 FRET ratio; shares compounds with TLR4 MyD88 comp;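 active = mean inhibition over three repeats above about 26% taken from the earlier screen, limit read from the data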;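 note: HeLa cells stably expressing beta-lactamase reporter as counterscreen for TLR4-MyD88 inhibitors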
Numbers stand for hits. This is one part of a sample in which hits are shown more often than they occur.

Results for CC(CCC(=O)NN)C1CCC2C3CCC4CC(O)CCC4(C)C3CCC12C (centres undefined) ?
TLR9-MyD88 inh: inactive; NOD2-RIPK2 inh: inactive

What do the screens show for `Cc1ccc([C@H]2N[C@]3(CCCN(Cc4ccc(F)cc4)C3=O)[C@H]3C(=O)N(Cc4ccccc4)C(=O)[C@@H]23)cc1`?
TLR9-MyD88 inh: inactive; NOD2-RIPK2 inh: inactive

Results for Cc1cccc2cc(C#N)c(NCCNC(=O)NC3CCCCC3)nc12 ?
TLR9-MyD88 inh: inactive; NOD2-RIPK2 inh: inactive; TLR4 MyD88 comp: 25; XBP1 UPR activ: inactive; CHOP inhibitor: 72; UPR CHOP act: inactive; TLR4-MyD88 conf: inactive; BLA inh HeLa: inactive

Results for O=C(NCCCc1ccccc1)c1ccccc1 ?
TLR9-MyD88 inh: inactive; NOD2-RIPK2 inh: inactive; TLR4 MyD88 comp: 26; XBP1 UPR activ: inactive; CHOP inhibitor: inactive; UPR CHOP act: inactive; TLR4-MyD88 conf: inactive; BLA inh HeLa: inactive

How did Cc1cnc(NC(=O)Cc2ccccc2Cl)s1 do in these assays?
TLR9-MyD88 inh: inactive; NOD2-RIPK2 inh: inactive; XBP1 UPR activ: inactive; UPR CHOP act: inactive

How did O=C1NC[C@@H](CCCCN2C[C@H](Cc3ccc(O)cc3)N(CCc3ccccc3)C(=O)C2=O)N(Cc2ccccc2)C1=O do in these assays?
NOD2-RIPK2 inh: inactive

What do the screens show for `CCOCCC(=O)Nc1cc(Cl)ccc1OC`?
TLR9-MyD88 inh: inactive; NOD2-RIPK2 inh: inactive; TLR4 MyD88 comp: inactive; XBP1 UPR activ: inactive; CHOP inhibitor: inactive; UPR CHOP act: inactive

Results for O=C(CCN1CCOCC1)Nc1ccc2c(c1)CCC2 ?
TLR9-MyD88 inh: inactive; NOD2-RIPK2 inh: inactive; TLR4 MyD88 comp: 25; XBP1 UPR activ: inactive; CHOP inhibitor: inactive; UPR CHOP act: inactive; TLR4-MyD88 conf: inactive; BLA inh HeLa: inactive

How did CC[C@H](C)C1OC(=O)[C@@H](C)[C@@H](CC)NC(=O)[C@H](C)N(C)C(=O)C(C)(C)C(=O)C(C)NC(=O)[C@H](Cc2ccc(OC)cc2)N(C)C(=O)[C@H](C(C)C)N(C)C(=O)CNC(=O)[C@H](CC(C)C)N(C)C(=O)CNC1=O (some centres undefined) do in these assays?
NOD2-RIPK2 inh: inactive

What do the screens show for `CN(C)c1ccc(/C=N/N=C/c2ccccc2O)cc1`?
TLR9-MyD88 inh: inactive; NOD2-RIPK2 inh: inactive; TLR4 MyD88 comp: 37; XBP1 UPR activ: inactive; CHOP inhibitor: 81; UPR CHOP act: inactive; TLR4-MyD88 conf: 58; BLA inh HeLa: 53

What do the screens show for `CCCCN(C(=O)NCCCCCCNC(=O)N(CCCC)C1CCS(=O)(=O)C1)C1CCS(=O)(=O)C1` (centres undefined)?
TLR9-MyD88 inh: inactive; NOD2-RIPK2 inh: inactive; XBP1 UPR activ: inactive; UPR CHOP act: inactive

Results for CC(=O)c1sc2nc(-c3cccs3)cc(C(F)(F)F)c2c1N ?
TLR9-MyD88 inh: inactive; NOD2-RIPK2 inh: inactive; TLR4 MyD88 comp: 30; XBP1 UPR activ: inactive; CHOP inhibitor: inactive; UPR CHOP act: inactive; TLR4-MyD88 conf: inactive; BLA inh HeLa: inactive

What do the screens show for `COc1cccc(-c2cc(C(F)(F)F)c3c(N)c(C#N)sc3n2)c1`?
TLR4 MyD88 comp: 27; XBP1 UPR activ: inactive; CHOP inhibitor: inactive; UPR CHOP act: inactive; TLR4-MyD88 conf: inactive; BLA inh HeLa: 49

What do the screens show for `N#Cc1ccc(-c2nc3ccc(Br)cc3c(=O)n2O)cc1`?
TLR9-MyD88 inh: inactive; NOD2-RIPK2 inh: inactive; XBP1 UPR activ: inactive; UPR CHOP act: inactive

What do the screens show for `COc1cc2c(cc1NC(=O)COc1ccccc1OC)oc1ccccc12`?
TLR9-MyD88 inh: inactive; NOD2-RIPK2 inh: inactive; TLR4 MyD88 comp: inactive; XBP1 UPR activ: inactive; CHOP inhibitor: inactive; UPR CHOP act: inactive

What do the screens show for `O=C(CSc1ccccc1)OCC(=O)N1CCN(C(=O)c2ccco2)CC1`?
TLR9-MyD88 inh: inactive; NOD2-RIPK2 inh: inactive; XBP1 UPR activ: inactive; UPR CHOP act: inactive

How did N#CC1CC(c2ccc([N+](=O)[O-])cc2)=NN1c1ccc([N+](=O)[O-])cc1 (centres undefined) do in these assays?
TLR9-MyD88 inh: inactive; NOD2-RIPK2 inh: inactive; TLR4 MyD88 comp: 56; XBP1 UPR activ: inactive; CHOP inhibitor: inactive; UPR CHOP act: inactive; TLR4-MyD88 conf: 56; BLA inh HeLa: 83

How did C=CCNc1sc(C(=O)c2ccc(Br)s2)c(N)c1C#N do in these assays?
TLR9-MyD88 inh: inactive; NOD2-RIPK2 inh: inactive; TLR4 MyD88 comp: 37; XBP1 UPR activ: inactive; CHOP inhibitor: inactive; UPR CHOP act: inactive; TLR4-MyD88 conf: inactive; BLA inh HeLa: 55

Results for CC(=O)C1=NN(c2ccccc2)C(c2cccs2)N1c1ccccc1 (centres undefined) ?
TLR4 MyD88 comp: 27; XBP1 UPR activ: inactive; CHOP inhibitor: inactive; UPR CHOP act: inactive; TLR4-MyD88 conf: inactive; BLA inh HeLa: inactive

What do the screens show for `c1ccc(Nc2nc(-c3ccccn3)cs2)cc1`?
TLR9-MyD88 inh: inactive; NOD2-RIPK2 inh: inactive; TLR4 MyD88 comp: inactive; XBP1 UPR activ: inactive; CHOP inhibitor: inactive; UPR CHOP act: inactive

Results for COc1ccc(SC[C@H](C)CN2CC[C@H](C(C)(C)C)CCC2=O)cc1 ?
TLR9-MyD88 inh: inactive; NOD2-RIPK2 inh: inactive; XBP1 UPR activ: inactive; UPR CHOP act: inactive

How did CC(=O)C1=CCC(c2cccc(Cl)c2)N(S(=O)(=O)c2ccc(C)cc2)C1 (centres undefined) do in these assays?
NOD2-RIPK2 inh: inactive

Results for CNC(=O)c1sc(N2N=C3/C(=C/c4ccccc4)CCCC3C2c2ccccc2)nc1C (centres undefined) ?
TLR9-MyD88 inh: inactive; NOD2-RIPK2 inh: inactive; TLR4 MyD88 comp: 28; XBP1 UPR activ: inactive; CHOP inhibitor: inactive; UPR CHOP act: inactive; TLR4-MyD88 conf: inactive; BLA inh HeLa: 54

What do the screens show for `CCC/C(C#Cc1cc(OC)cc(OC)c1)=C1/c2ccccc2C(=O)N1c1ccccc1`?
TLR9-MyD88 inh: inactive; NOD2-RIPK2 inh: inactive; XBP1 UPR activ: inactive; UPR CHOP act: inactive

How did O=C(Cn1cnc([N+](=O)[O-])c1)NC1CCCC1 do in these assays?
TLR9-MyD88 inh: inactive; NOD2-RIPK2 inh: inactive; TLR4 MyD88 comp: inactive; XBP1 UPR activ: inactive; CHOP inhibitor: inactive; UPR CHOP act: inactive

Results for COc1ccc2c(c1)C(C)=CC(C)(C)N2C(=O)C(C)N1C(=O)c2ccccc2C1=O (centres undefined) ?
TLR9-MyD88 inh: inactive; NOD2-RIPK2 inh: inactive; TLR4 MyD88 comp: inactive; XBP1 UPR activ: inactive; CHOP inhibitor: inactive; UPR CHOP act: inactive
